The IC50 is the point on the concentration scale where inhibition reaches its midpoint.

In the test the target is Sodium/potassium-transporting ATPase. Briefly: Inhibition of [3H]- ouabain binding to digitalis receptor. The test is classed as protein-complex assay, Cavia porcellus. In a few lines: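 Radioligand binding to the digitalis receptor recognition site of heart muscle, read as displacement of [3H]ouabain.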

With `CC1O[C@@H](O[C@H]2CC[C@@]3(C)[C@H](CC[C@@H]4[C@@H]3CC[C@]3(C)[C@@H](CO)CC[C@]43O)C2)C[C@@H](O)[C@@H]1O` (stereo partly specified), the half-maximal inhibitory concentration (IC50) is 610 nM. Regarding `CC1O[C@@H](O[C@H]2CC[C@@]3(C)[C@H](CC[C@@H]4[C@@H]3CC[C@]3(C)[C@@H](C[N+](=O)[O-])CC[C@]43O)C2)C[C@@H](O)[C@@H]1O` (stereo partly specified), the half-maximal inhibitory concentration (IC50) came to 88 nM. Against the preceding compound, the IC50 is about 6.9-fold lower.

Compound `C[C@H]1O[C@H](O[C@H]2CC[C@@]3(C)[C@H](CC[C@@H]4[C@@H]3CC[C@]3(C)[C@@H](C(=O)CO)CC[C@]43O)C2)[C@H](O)[C@H](O)[C@H]1O` returned a concentration for half-maximal inhibition (IC50) of 1070 nM.

In the case of `CC1O[C@@H](O[C@H]2CC[C@@]3(C)[C@H](CC[C@@H]4[C@@H]3CC[C@]3(C)[C@@H](CO)CC[C@]43O)C2)C(O)[C@@H](O)[C@H]1O` (stereo partly specified), the half-inhibitory concentration (IC50) stood at 360 nM. This IC50 lies about 3-fold lower than the previous one. `CC1O[C@@H](O[C@H]2CC[C@@]3(C)[C@H](CC[C@@H]4[C@@H]3CC[C@]3(C)[C@@H](C[N+](=O)[O-])CC[C@]43O)C2)C(O)[C@@H](O)[C@H]1O` (stereo partly specified) came in with a concentration for half-maximal inhibition (IC50) of 12 nM. Compared with the last compound, the IC50 is about 30-fold lower.

`CC1O[C@@H](O[C@H]2CC[C@@]3(C)[C@H](CC[C@@H]4[C@@H]3CC[C@]3(C)[C@@H](C(=O)O)CC[C@]43O)C2)C[C@@H](O)[C@@H]1O` (stereo partly specified) came in with a concentration for half-maximal inhibition (IC50) of 36000 nM. This IC50 lies about 3000-fold higher than the previous one.

As for `COC(=O)[C@H]1CC[C@]2(O)[C@@H]3CC[C@@H]4C[C@@H](O[C@H]5C[C@@H](O)[C@H](O)C(C)O5)CC[C@]4(C)[C@H]3CC[C@]12C` (stereo partly specified), the IC50 amounted to 15000 nM. Then `CC1O[C@@H](O[C@H]2CC[C@@]3(C)[C@H](CC[C@@H]4[C@@H]3CC[C@]3(C)[C@@H](CN)CC[C@]43O)C2)C(O)[C@@H](O)[C@H]1O` (stereo partly specified), with 99 nM; and `CC1O[C@@H](O[C@H]2CC[C@@]3(C)[C@H](CC[C@@H]4[C@@H]3CC[C@]3(C)[C@@H](CC[N+](=O)[O-])CC[C@]43O)C2)C(O)[C@@H](O)[C@H]1O` (stereo partly specified), with 45 nM. Turning to `C[C@H]1O[C@@H](O[C@H]2CC[C@@]3(C)[C@H](CC[C@@H]4[C@@H]3CC[C@]3(C)[C@@H](CN)CC[C@]43O)C2)C[C@@H](O)[C@@H]1O`, the IC50 was 270 nM. `C[C@H]1O[C@@H](O[C@H]2[C@@H](O)C[C@H](O[C@H]3[C@@H](O)C[C@H](O[C@H]4CC[C@@]5(C)[C@H](CC[C@@H]6[C@@H]5CC[C@]5(C)[C@@H](C7=CC(=O)OC7)CC[C@]65O)C4)O[C@@H]3C)O[C@@H]2C)C[C@H](O)[C@@H]1O` [DIGITOXIN] had a concentration for half-maximal inhibition (IC50) of 8 nM.

The values above are taken from ChEMBL document CHEMBL1126931, “Synthesis of 20-hydroxy-, 20-amino-, and 20-nitro-14-hydroxy-21-nor-5 beta,14 beta-pregnane C-3 glycosides and related derivatives: structure-activity relationships of pregnanes that bind to the digitalis receptor” (J Med Chem, 1993).
